According to ChEMBL document CHEMBL2434954, “Novel 6β-acylaminomorphinans with analgesic activity” (Eur J Med Chem, 2013):
Activity calls are given as the source filed them.

Key:
[1] = molecular target: T1, Mu-type opioid receptor (Mus musculus, UniProt P42866); assay: Displacement of [125I]-BNtxA from mouse cloned mu opioid receptor expressed in CHO cells after 90 mins; type: cell-based
How it was run: (§1)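 CHO membranes stably expressing cloned mouse MOR-1, DOR-1 or KOR-1 (30-40 μg/mL protein), competition against 0.1 nM 125I-BNtxA. Incubation 90 min at 25°C in 50 mM potassium phosphate pH 7.4, with 5 mM MgSO4 for MOR-1 only. Nonspecific binding with 8 μM levallorphan. Ki from IC50. Mean ± SEM, at least three replicates.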

[2] = molecular target: T2, Delta-type opioid receptor (Mus musculus, UniProt P32300); assay: Displacement of [125I]-BNtxA from mouse cloned delta opioid receptor expressed in CHO cells after 90 mins; type: cell-based; how it was run: as §1
[3] = molecular target: T3, Kappa-type opioid receptor (Mus musculus, UniProt P33534); assay: Displacement of [125I]-BNtxA from mouse cloned kappa opioid receptor expressed in CHO cells after 90 mins; type: cell-based; how it was run: as §1
[4] = test system: Mus musculus; assay: Analgesic activity in sc dosed CD1 mouse assessed as increase in pain threshold by tail flick method; type: functional
How it was run: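 Male CD-1 mice (25-35 g), radiant heat tail-flick. Baseline 2.0-3.0 s, mean of two trials. Cumulative s.c. dosing, tested 30 min after dose, groups n=10, two independent assays. Analgesia defined quantally as doubling or more of baseline latency.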

[5] = species on record: Mus musculus; assay: Selectivity ratio of Ki for mouse cloned kappa opioid receptor to Ki for mouse cloned mu opioid receptor
[6] = molecular target: T1, Mu-type opioid receptor; assay: Agonist activity at mouse cloned mu opioid receptor expressed in CHO cells after 60 mins by [35S]GTPgammaS binding assay; type: functional, cell-based
How it was run: (§2)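 Membranes from transfected cells incubated with agonist 60 min at 30°C in 50 mM Tris-HCl pH 7.4, 3 mM MgCl2, 0.2 mM EGTA, 10 mM NaCl, with 0.05 nM [35S]GTPγS and GDP. Filtration on glass-fibre filters, scintillation counting. Basal binding with GDP and no drug. Mean ± SEM, three assays in triplicate.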

[7] = species on record: Mus musculus; assay: Selectivity ratio of Ki for mouse cloned delta opioid receptor to Ki for mouse cloned mu opioid receptor
[8] = test system: Mus musculus; assay: Analgesic activity in sc dosed CD1 mouse assessed as increase in pain threshold by tail flick method in presence of delta opioid receptor antagonist […]; type: functional, organism-based
How it was run: (§3)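 Tail-flick test in CD1 mice (n=6 per group) given agonist 5 mg/kg s.c. alone or with antagonist s.c.: norBNI 10 mg/kg or β-FNA 40 mg/kg 24 h before, NTI 20 mg/kg 15 min before. Latency read 30 min after agonist. Two independent replications; ANOVA with Bonferroni test (p < 0.05).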

[9] = test system: Mus musculus; assay: Analgesic activity in sc dosed CD1 mouse assessed as increase in pain threshold by tail flick method in presence of kappa opioid receptor antagonist norBNI; type: functional, organism-based; how it was run: as §3
[10] = species on record: Mus musculus; assay: Selectivity ratio of EC50 for mouse cloned kappa opioid receptor to EC50 for mouse cloned mu opioid receptor by [35S]GTPgammaS binding assay; type: functional
[11] = test system: Mus musculus; assay: Toxicity in CD1 mouse assessed as respiratory depression at 24 mg/kg, sc measured after 15 to 35 mins; type: organism-based; design: dose 24 mg/kg, route subcutaneous; details: in vivo
How it was run: (§4)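 Awake, freely moving adult male CD1 mice, pulse oximeter breath rate after 30 min habituation. 5-s average breath rate every 5 min. Baseline over 25 min before s.c. injection, then recorded from 15 min post-injection for 35 min. Groups n=3, saline control. Values given as percent of baseline.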

[12] = molecular target: Mu-type opioid receptor (Mus musculus) (UniProt P42866); assay: Agonist activity at mouse cloned mu opioid receptor expressed in CHO cells after 60 mins by [35S]GTPgammaS binding assay relative to DAMGO; type: functional, cell-based
How it was run: as §2, with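 “drug. […]” for “drug.”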

[13] = molecular target: T2, Delta-type opioid receptor; assay: Agonist activity at mouse cloned delta opioid receptor expressed in CHO cells after 60 mins by [35S]GTPgammaS binding assay; type: functional, cell-based; how it was run: as §2
[14] = molecular target: Kappa-type opioid receptor (Mus musculus) (UniProt P33534); assay: Agonist activity at mouse cloned kappa opioid receptor expressed in CHO cells at 100 nM after 60 mins by [35S]GTPgammaS binding assay relative to U50488H; type: functional, cell-based
How it was run: as §2, with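 “drug. […]” for “drug.”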

[15] = test system: Mus musculus; assay: Analgesic activity in sc dosed CD1 mouse assessed as increase in pain threshold by tail flick method in presence of mu opioid receptor antagonist beta-FNA; type: functional, organism-based; how it was run: as §3
[16] = molecular target: Delta-type opioid receptor (Mus musculus) (UniProt P32300); assay: Agonist activity at mouse cloned delta opioid receptor expressed in CHO cells after 60 mins by [35S]GTPgammaS binding assay relative to DPDPE; type: functional, cell-based
How it was run: as §2, with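 “drug. […]” for “drug.”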

[17] = species on record: Mus musculus; assay: Selectivity ratio of EC50 for mouse cloned delta opioid receptor to EC50 for mouse cloned mu opioid receptor by [35S]GTPgammaS binding assay; type: functional
[18] = molecular target: T3, Kappa-type opioid receptor; assay: Agonist activity at mouse cloned kappa opioid receptor expressed in CHO cells after 60 mins by [35S]GTPgammaS binding assay; type: functional, cell-based
How it was run: as §2, with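 “drug. […]” for “drug.”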

[19] = test system: Mus musculus; assay: Toxicity in CD1 mouse assessed as respiratory depression at 20 mg/kg, sc measured after 15 to 35 mins; type: organism-based; design: dose 20 mg/kg, route subcutaneous; details: in vivo; how it was run: as §4

T3 sequence (P33534 whole entry): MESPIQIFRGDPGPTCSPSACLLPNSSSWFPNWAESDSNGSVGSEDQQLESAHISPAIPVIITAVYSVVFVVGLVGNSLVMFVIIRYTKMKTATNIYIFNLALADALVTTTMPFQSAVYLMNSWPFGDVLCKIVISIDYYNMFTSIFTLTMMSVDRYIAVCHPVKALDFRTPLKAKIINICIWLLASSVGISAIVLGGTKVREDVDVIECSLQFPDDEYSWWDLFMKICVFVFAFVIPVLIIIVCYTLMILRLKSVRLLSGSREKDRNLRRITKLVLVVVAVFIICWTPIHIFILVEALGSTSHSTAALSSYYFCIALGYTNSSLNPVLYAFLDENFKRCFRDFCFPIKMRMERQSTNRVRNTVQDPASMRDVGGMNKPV
T2 sequence (P32300 whole entry): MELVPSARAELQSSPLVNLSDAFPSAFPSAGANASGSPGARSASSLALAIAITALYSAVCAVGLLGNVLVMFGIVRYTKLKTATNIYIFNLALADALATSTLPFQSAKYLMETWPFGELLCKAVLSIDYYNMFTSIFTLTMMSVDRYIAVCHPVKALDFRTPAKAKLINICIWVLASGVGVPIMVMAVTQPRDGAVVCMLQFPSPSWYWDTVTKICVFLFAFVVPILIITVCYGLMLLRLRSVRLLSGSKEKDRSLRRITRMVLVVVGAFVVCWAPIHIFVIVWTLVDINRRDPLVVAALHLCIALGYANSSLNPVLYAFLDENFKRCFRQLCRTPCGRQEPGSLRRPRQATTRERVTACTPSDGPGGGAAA
T1 sequence (P42866 whole entry): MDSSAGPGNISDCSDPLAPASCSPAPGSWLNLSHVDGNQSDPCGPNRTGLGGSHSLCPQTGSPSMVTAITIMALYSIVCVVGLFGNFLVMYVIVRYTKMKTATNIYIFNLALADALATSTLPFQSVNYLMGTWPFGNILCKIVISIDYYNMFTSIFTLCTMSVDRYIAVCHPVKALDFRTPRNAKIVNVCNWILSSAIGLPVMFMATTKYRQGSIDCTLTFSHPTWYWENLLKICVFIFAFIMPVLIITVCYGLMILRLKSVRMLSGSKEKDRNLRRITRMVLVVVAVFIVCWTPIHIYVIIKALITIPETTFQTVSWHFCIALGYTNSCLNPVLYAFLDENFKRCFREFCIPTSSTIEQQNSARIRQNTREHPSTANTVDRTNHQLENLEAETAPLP
Kappa-type opioid receptor (Mus musculus), sequence (P33534 whole entry): as the sequence (P33534 whole entry) above
Delta-type opioid receptor (Mus musculus), sequence (P32300 whole entry): as the sequence (P32300 whole entry) above
Mu-type opioid receptor (Mus musculus), sequence (P42866 whole entry): as the sequence (P42866 whole entry) above

| SMILES | Ki [1] [nM] | Ki [2] [nM] | Ki [3] [nM] | ED50 [4] [mg/kg] | further results |
| --- | --- | --- | --- | --- | --- |
| COc1ccc2c3c1O[C@H]1[C@H](NC(=O)/C=C/c4ccc(Cl)cc4)C=C[C@H]4[C@@H](C2)N(C)CC[C@@]341 | 3.81 | > 100 | > 100 | > 10 | – |
| COc1ccc(/C=C/C(=O)N[C@@H]2C=C[C@H]3[C@H]4Cc5ccc(OC)c6c5[C@@]3(CCN4C)[C@H]2O6)cc1 | 25.2 | > 100 | > 100 | > 10 | – |
| CN1CC[C@]23c4c5ccc(O)c4O[C@H]2[C@H](NC(=O)/C=C/c2ccc(C(F)(F)F)cc2)C=C[C@H]3[C@H]1C5 | 0.19 | 14.5 | 10.5 | > 10 | Ratio Ki [5]: 55.4 |
| CN1CC[C@]23c4c5ccc(O)c4O[C@H]2[C@H](NC(=O)/C=C/c2ccc(Cl)cc2)C=C[C@H]3[C@H]1C5 | 0.15 | 9.38 | 1.97 | > 10 | – |
| CN1CC[C@]23c4c5ccc(O)c4O[C@H]2[C@H](NC(=O)/C=C/c2ccccc2)C=C[C@H]3[C@H]1C5 | 0.1 | 10.3 | 2.9 | 3.13 | EC50 [6]: 1.38 nM; Ratio Ki [7]: 103; Activity [8]: inactive; Activity [9]: Active; Ratio EC50 [10]: 25; Activity [11]: Non-toxic; Efficacy [12]: 95.3%; EC50 [13]: 9.1 nM; Efficacy [14]: 106%; Activity [15]: inactive; Efficacy [16]: 102%; Ratio EC50 [17]: 4; EC50 [18]: 36.5 nM |
| COc1ccc2c3c1O[C@H]1[C@H](NC(=O)/C=C/c4ccccc4)C=C[C@H]4[C@@H](C2)N(C)CC[C@@]341 | 4.73 | > 100 | > 100 | > 10 | – |
| COc1ccc(/C=C/C(=O)N[C@@H]2C=C[C@H]3[C@H]4Cc5ccc(O)c6c5[C@@]3(CCN4C)[C@H]2O6)cc1 | 0.74 | 15.3 | 5.43 | > 10 | – |
| COc1ccc2c3c1O[C@H]1[C@H](NC(=O)/C=C/c4ccc(C(F)(F)F)cc4)C=C[C@H]4[C@@H](C2)N(C)CC[C@@]341 | 5.44 | > 100 | > 100 | > 10 | – |
| COc1ccc2c3c1O[C@H]1[C@H](NC(=O)/C=C/c4cccc([N+](=O)[O-])c4)C=C[C@H]4[C@@H](C2)N(C)CC[C@@]341 | 3.74 | > 100 | > 100 | > 10 | – |
| CN1CC[C@]23c4c5ccc(O)c4O[C@H]2[C@@H](O)C=C[C@H]3[C@H]1C5 [MORPHINE] | – | – | – | 4.96 | Activity [19]: Toxic |
| CN1CC[C@]23c4c5ccc(O)c4O[C@H]2[C@H](NC(=O)/C=C/c2cccc([N+](=O)[O-])c2)C=C[C@H]3[C@H]1C5 | 0.12 | 5.15 | 0.81 | > 10 | – |
